High-throughput results deposited in PubChem by several laboratories.
Hits are enriched below; roughly 3.7% of the tested compounds scored in any of these assays.
Yeast life ext – yeast lifespan extension | inhibition of the nicotinamide effect, % at 10 µM | S. cerevisiae growth with nicotinamide, OD615; deaD strain in restrictive glucose medium | 130,000 tested, 0.68% active;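 active = inhibition above a set limit, placed 3 SD over the median of all compounds, cut at about 26% in these data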;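 also: 0% = nicotinamide-treated wells and 100% = cells grown without nicotinamide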
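Test system: DeaD-strain S. cerevisiae / Buffer or medium: restrictive glucose medium / Also added: nicotinamide 1.5 mM / Doses: one concentration, 10 µM, DMSO 0.25% / Schedule: 48 h at 30 °C / Signal: OD615 measurement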
Yeast growth inh – reduces growth of yeast BB579 in restrictive medium. AID 804. inhibition, % at 10 µM. S. cerevisiae BB579 growth, OD615, 48 h. 140,000 tested, 0.51% active;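 active = inhibition above a set limit, 3 SD over the mean compound inhibition, cut at about 44% in these data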
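Detection: OD615 turbidity measurement; Material: Saccharomyces cerevisiae DeaD strain BB579, replicative lifespan model yeast; Timing: 48 h exposure, 30 °C; Doses: single 10 µM dose; Medium: CSMM-D restrictive synthetic medium containing dextrose (glucose); Controls: amphotericin B at 10 µg/mL as positive control.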
INS promoter inh – TRM-6 insulin promoter activity inhibition. AID 1273. inhibition, % at 2 µM. TRM-6 cells, insulin promoter-eGFP reporter, imaging; reporter expression induced with tamoxifen. 130,000 tested, 0.9% active;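 active = inhibition above the mean plus 3 SD, with well images judged a real hit on visual review, cut at about 60% in these data, passing the limit was not always enough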
RAM network inh – yeast RAM network inhibition. inhibition, % at 50 µM. S. cerevisiae dse1pr::URA3 reporter, 5-FOA growth OD615, 2 d; analog-sensitive cbk1-as2 kinase mutant strain. 190,000 tested, 1.8% active;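 active = inhibition above a set limit, 3 SD over mean compound inhibition, cut at about 8.4% in these data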;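 also: 0% = DMSO-only wells with no growth and 100% = 10 µM 1-NA-PP1 full growth; inhibition rescues growth on 5-FOA so higher OD means more RAM inhibition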
Efa HMGR inh – E. faecalis class II HMG-CoA reductase inhibition; purified E. faecalis HMGR, NADPH absorbance 340 nm kinetic; inhibition, % at 10 µM; 190,000 tested, 0.41% active; AID 1066;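 active = inhibition above a set limit, the median over all tested compounds plus 3 SD, cut at about 9.5% in these data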;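 also: enzyme runs in reverse so mevalonate oxidation gives rising NADPH absorbance; 0% = complete reaction with DMSO and 100% = background rate lacking mevalonate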
* hit, by the source's call; · = not tested or not shown.

SMILES	Yeast life ext	Yeast growth inh	INS promoter inh	RAM network inh	Efa HMGR inh
CCCc1c2ccccc2nc2ccccc12	9	-48	85*	1	-7
CCNc1nc(OC)nc(N2CCC(Cc3ccccc3)CC2)n1	-3	-32	-27	4	1
O=C(Cn1cc(C(F)(F)F)cc(Cl)c1=O)Nc1cccc(Cl)c1	-3	-21	-36	4	-5
COC(=O)c1[nH]c2ccccc2c1NC(=O)CN1CCN(C(=O)c2ccco2)CC1	-7	-41	91*	1	-4
O=C1NCCc2c1[nH]c1ccc([N+](=O)[O-])cc21	·	·	40	1	-9
c1ccc(CSc2ccc(-c3cccnc3)nn2)nc1	·	·	0	2	-8
CC(=O)N(C)c1nc(N)n(-c2ccccc2)n1	·	·	·	1	16*
O=C(CCCC(=O)N(CC(=O)NC1CCCC1)Cc1ccc(F)cc1)Nc1ccccn1	34	-30	-57	2	5
N#Cc1c(Nc2ccccc2)sc(C(=O)c2ccc(F)cc2)c1N	3	-28	18	11*	1
CCOc1ccc(N=Cc2c(O)cc(C)oc2=O)cc1	-8	40	·	0	4
CCn1c(Cc2ccccc2)nnc1SCC(=O)Nc1nc2ccccc2s1	5	-67	-188	8	4
COC(=O)C1=C(C)N(C)C(=S)N(C)C1c1ccc(OC)cc1 (stereo not given)	·	·	·	-1	12*
O=C(N/N=C/c1cc([N+](=O)[O-])ccc1O)NC12CC3CC(CC(C3)C1)C2	-1	-32	-94	0	1
COc1ccc2cc3[n+](cc2c1OC)CCc1cc2c(cc1-3)OCO2	3	-16	67*	1	-8
CCCCSc1nc(C)[nH]c1[N+](=O)[O-]	5	-80	75*	1	0
COCCNC(=O)CCCn1c(=O)c2ccccc2n(CC(=O)NCCC2=CCCCC2)c1=O	-3	-39	·	1	3
Cc1ccc(S(=O)(=O)C2C(=O)N(C)C3(C)CC2c2ccccc2O3)cc1C (stereo not given)	-2	-32	·	4	-6
O=C(/C=C/Sc1ccccc1)c1ccc(Cl)cc1	28*	-58	7	1	0
COc1ccc(COc2ccccc2C(=O)Nc2ccccn2)cc1[N+](=O)[O-]	-5	-22	-35	2	1
COc1ccc(-c2cc(-c3n[nH]c(=S)n3-c3ccccc3Cl)[nH]n2)cc1	·	·	0	7	1
Cc1cc(C)n(C(=O)c2ccc(NC(=O)CC(C)C)cc2)n1	-16	-21	74*	0	3
Cc1noc(NS(=O)(=O)c2ccc(N/C=C/C(=O)c3ccncc3)cc2)c1C	4	-61	3	6	3
O=C(CN1CCOCC1)Nc1ccccc1Sc1ccccc1	2	-28	29	0	-5
O=C(COc1ccc2ccccc2c1)Nc1cccc(C(=O)Nc2ccccc2C(=O)O)c1	64*	-35	0	5	-5
O=S(=O)(c1ccc(Cl)s1)N1CCCc2cccc(O)c21	-8	-31	-15	2	-1
SMILES	Yeast life ext	Yeast growth inh	INS promoter inh	RAM network inh	Efa HMGR inh
CCSc1nnc(NC(=O)c2ccccn2)s1	-10	97*	-178	-2	0
CC(OC(=O)Cc1ccc(Cl)cc1)C(=O)NCCC1=CCCCC1 (stereo not given)	5	-1	0	9.0*	-6
O=C(CSc1ccccc1[N+](=O)[O-])NC1CCS(=O)(=O)C1 (stereo not given)	1	-30	-31	1	-1
O=C(NCCCn1ccnc1)c1cc([N+](=O)[O-])cc([N+](=O)[O-])c1	0	-35	73*	4	-6
CCCn1c(C(C)NC(C)=O)nc2ccccc21 (stereo not given)	-2	44*	20	3	0
COc1ccccc1-c1csc(NC(=O)c2ccc(N3C(=O)CCC3=O)cc2)n1	·	·	·	8	-7
CC(=O)Nc1ccc(S(=O)(=O)Nc2cccc(NC(=O)c3ccco3)c2)cc1	·	·	·	1	-5
Cc1[nH]n(-c2ccccc2)c(=O)c1C(C[N+](=O)[O-])c1ccc(Cl)cc1 (stereo not given)	18	-21	25	0	0
